Experimental data published in ChEMBL document CHEMBL1133655, “Preparation and biological activity of amino acid and peptide conjugates of antitumor hydroxymethylacylfulvene” (J Med Chem, 2000).
Peptide text beside a SMILES is read from it. * marks the point of attachment. X1 = CC1=C(C*)C2=C(C)C3(CC3)[C@@](C)(O)C(=O)C2=C1

Assay: Concentration required for 50% toxicity in metastatic lung carcinoma (MV522) cells.
Conditions: Homo sapiens
Outline: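 Compounds held as 1 mg/mL DMSO stock, diluted in 20% DMSO/phosphate-buffered saline just before addition to MV 522 cultures; controls got equal DMSO/PBS. After 48 h incubation, cells were washed, stained with trypan blue and counted. Counts were reported as corresponding closely with colony-forming assay values.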

Compound | IC50
CC1=C(CSCC[C@H](N)C(=O)O)C2=C(C)C3(CC3)[C@@](C)(O)C(=O)C2=C1 | > 50 µM
CC1=C(CSCC(N)C(=O)O)C2=C(C)C3(CC3)[C@@](C)(O)C(=O)C2=C1 (stereo partly specified) | 29.2 µM
CC1=C(CSCC(NC(=O)CCC(N)C(=O)O)C(=O)NCC(=O)O)C2=C(C)C3(CC3)[C@@](C)(O)C(=O)C2=C1 (stereo partly specified) | 15.5 µM
CC(=O)NC(CSCC1=C(C)C=C2C(=O)[C@](C)(O)C3(CC3)C(C)=C21)C(=O)N[C@@H](C)c1ccccc1 (stereo partly specified) | 2.5 µM
CC1=C2C(=C[C@@](C)(CO)C2O)C(=O)[C@](C)(O)C12CC2 (stereo partly specified) | 0.073 µM
CC(=O)N[C@@H](CSCC1=C(C)C=C2C(=O)[C@](C)(O)C3(CC3)C(C)=C21)C(=O)N[C@@H](Cc1ccccc1)C(=O)NCC(=O)N[C@@H](CC(C)C)C(=O)O (Ac-C(X1)FGL-OH) | 37.2 µM
CC(=O)N[C@@H](CSCC1=C(C)C=C2C(=O)[C@](C)(O)C3(CC3)C(C)=C21)C(=O)N[C@@H](CC(C)C)C(=O)NCC(=O)N[C@@H](Cc1ccccc1)C(=O)O (Ac-C(X1)LGF-OH) | 28.2 µM
CC(=O)N[C@@H](CSCC1=C(C)C=C2C(=O)[C@](C)(O)C3(CC3)C(C)=C21)C(=O)N[C@@H](CC(C)C)C(=O)N[C@@H](CC(C)C)C(=O)N[C@@H](Cc1ccccc1)C(=O)O (Ac-C(X1)LLF-OH) | > 40 µM
CC(=O)N[C@@H](CSCC1=C(C)C=C2C(=O)[C@](C)(O)C3(CC3)C(C)=C21)C(=O)N[C@@H](CC(C)C)C(=O)N[C@@H](CC(C)C)C(=O)N[C@@H](CC(C)C)C(=O)O (Ac-C(X1)LLL-OH) | 24.7 µM
CC1=CC2=C(C)C3(CC3)[C@@](C)(O)C(=O)C2=C1 [ACYLFULVENE] | 0.35 µM
CC1=C(CO)C2=C(C)C3(CC3)[C@@](C)(O)C(=O)C2=C1 [IROFULVEN] | 0.004 µM
